Columns and labels:
[1] = system: K562; assay: Induction of specific necrosis in human K562 cells after 72 hrs by annexin V-FITC/propidium iodide staining based flow cytometry; format: functional; design: concentration or dose not given beside the values
Method in brief: (§1)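 K562 cells treated 24 or 72 h, double-stained with Annexin V-FITC/PI and analysed by flow cytometry to give percentages of live, apoptotic and necrotic cells; apoptotic and necrotic responses expressed as specific apoptosis or specific necrosis (%).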

[2] = system: Raji; assay: Antiproliferative activity against human Raji cells after 72 hrs by MTT assay; format: functional, cell-based
Method in brief: (§2)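 Human tumour lines and MRC-5 foetal lung fibroblasts (normal-cell comparator) exposed to compounds for 72 h; viability read by standard MTT assay. IC50 taken as concentration inhibiting growth by 50% versus untreated control; means of three independent experiments, coefficients of variation under 10%.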

[3] = Antiproliferative activity against human HL60 cells after 72 hrs by MTT assay; format: functional, cell-based, HL-60; method in brief: as §2
[4] = system: K562; assay: Induction of cell cycle arrest in human K562 cells assessed as accumulation at G2/M phase after 24 hrs by propidium iodide staining-based flow cytometry (reference value: 14.29%); format: functional
Method in brief: (§3)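 Exponentially growing K562 cells treated 24 or 72 h; cells stained with propidium iodide and cell-cycle distribution (sub-G1, G0/G1, S, G2/M, %) measured by flow cytometry; untreated cells as control.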

[5] = system: K562; assay: Induction of apoptosis in human K562 cells assessed as Bcl2 protein level after 24 hrs by Western blotting method (reference value: 22.81%); format: functional
[6] = system: K562; assay: Antiproliferative activity against human K562 cells after 72 hrs by MTT assay; format: functional, cell-based; method in brief: as §2
[7] = system: K562; assay: Induction of apoptosis in human K562 cells assessed as early apoptotic cells after 72 hrs by annexin V-FITC/propidium iodide staining based flow cytometry (reference value: 3.22%); format: functional; method in brief: as §1
[8] = system: K562; assay: Induction of cell cycle arrest in human K562 cells assessed as accumulation at S phase after 24 hrs by propidium iodide staining-based flow cytometry (reference value: 48.38%); format: functional; method in brief: as §3
[9] = system: K562; assay: Induction of apoptosis in human K562 cells assessed as late apoptotic cells after 24 hrs by annexin V-FITC/propidium iodide staining based flow cytometry (reference value: 4.58%); format: functional; method in brief: as §1
[10] = system: K562; assay: Induction of apoptosis in human K562 cells assessed as cleaved PARP level after 72 hrs by Western blotting method (reference value: 18.36%); format: functional
[11] = system: K562; assay: Induction of apoptosis in human K562 cells assessed as early apoptotic cells after 24 hrs by annexin V-FITC/propidium iodide staining based flow cytometry (reference value: 8.09%); format: functional; method in brief: as §1
[12] = system: K562; assay: Induction of apoptosis in human K562 cells assessed as Bcl2 protein level after 72 hrs by Western blotting method (reference value: 7.90%); format: functional
[13] = system: K562; assay: Induction of cell cycle arrest in human K562 cells assessed as accumulation at G2/M phase after 72 hrs by propidium iodide staining-based flow cytometry (reference value: 15.31%); format: functional; method in brief: as §3
[14] = system: K562; assay: Induction of apoptosis in human K562 cells assessed as necrotic cells after 24 hrs by annexin V-FITC/propidium iodide staining based flow cytometry (reference value: 1.50%); format: functional; method in brief: as §1
[15] = system: K562; assay: Induction of cell cycle arrest in human K562 cells assessed as accumulation at Sub-G1 phase after 72 hrs by propidium iodide staining-based flow cytometry (reference value: 3.04%); format: functional; method in brief: as §3
[16] = system: K562; assay: Induction of apoptosis in human K562 cells assessed as cleaved PARP level after 24 hrs by Western blotting method (reference value: 36.17%); format: functional
[17] = system: MRC5; assay: Cytotoxicity against human MRC5 cells after 72 hrs by MTT assay; format: cell-based; details: MRC5, 72 h; method in brief: as §2
[18] = system: HeLa; assay: Antiproliferative activity against human HeLa cells after 72 hrs by MTT assay; format: functional, cell-based; method in brief: as §2
[19] = system: K562; assay: Induction of apoptosis in human K562 cells assessed as necrotic cells after 72 hrs by annexin V-FITC/propidium iodide staining based flow cytometry (reference value: 7.23%); format: functional; method in brief: as §1
[20] = system: MCF7; assay: Antiproliferative activity against human MCF7 cells after 72 hrs by MTT assay; format: functional, cell-based; details: MCF7, 72 h; method in brief: as §2
[21] = system: K562; assay: Induction of apoptosis in human K562 cells assessed as living cells after 72 hrs by annexin V-FITC/propidium iodide staining based flow cytometry (reference value: 84.31%); format: functional; method in brief: as §1
[22] = system: K562; assay: Induction of apoptosis in human K562 cells assessed as caspase 3 level after 72 hrs by Western blotting method (reference value: 17.05%); format: functional
[23] = system: K562; assay: Induction of apoptosis in human K562 cells assessed as living cells after 24 hrs by annexin V-FITC/propidium iodide staining based flow cytometry (reference value: 85.85%); format: functional; method in brief: as §1
[24] = system: K562; assay: Induction of cell cycle arrest in human K562 cells assessed as accumulation at S phase after 72 hrs by propidium iodide staining-based flow cytometry (reference value: 35.73%); format: functional; method in brief: as §3
[25] = system: Jurkat; assay: Antiproliferative activity against human Jurkat cells after 72 hrs by MTT assay; format: functional, cell-based; method in brief: as §2
[26] = system: HT-29; assay: Antiproliferative activity against human HT-29 cells after 72 hrs by MTT assay; format: functional, cell-based; details: HT-29, 72 h; method in brief: as §2
[27] = system: K562; assay: Induction of specific necrosis in human K562 cells after 24 hrs by annexin V-FITC/propidium iodide staining based flow cytometry; format: functional; design: concentration or dose not given beside the values; method in brief: as §1
[28] = system: K562; assay: Induction of cell cycle arrest in human K562 cells assessed as accumulation at G0/G1 phase after 24 hrs by propidium iodide staining-based flow cytometry (reference value: 36.28%); format: functional; method in brief: as §3
[29] = system: K562; assay: Induction of cell cycle arrest in human K562 cells assessed as accumulation at G0/G1 phase after 72 hrs by propidium iodide staining-based flow cytometry (reference value: 45.92%); format: functional; method in brief: as §3
[30] = system: K562; assay: Induction of specific apoptosis in human K562 cells after 72 hrs by annexin V-FITC/propidium iodide staining based flow cytometry; format: functional; design: concentration or dose not given beside the values; method in brief: as §1
[31] = system: K562; assay: Induction of cell cycle arrest in human K562 cells assessed as accumulation at Sub-G1 phase after 24 hrs by propidium iodide staining-based flow cytometry (reference value: 1.05%); format: functional; method in brief: as §3
[32] = system: K562; assay: Induction of apoptosis in human K562 cells assessed as late apoptotic cells after 72 hrs by annexin V-FITC/propidium iodide staining based flow cytometry (reference value: 5.24%); format: functional; method in brief: as §1
[33] = system: K562; assay: Induction of apoptosis in human K562 cells assessed as caspase 3 level after 24 hrs by Western blotting method (reference value: 42.77%); format: functional
[34] = system: K562; assay: Induction of apoptosis in human K562 cells assessed as Bax protein level after 72 hrs by Western blotting method (reference value: 32.81%); format: functional
[35] = system: K562; assay: Induction of apoptosis in human K562 cells assessed as Bax protein level after 24 hrs by Western blotting method (reference value: 16.13%); format: functional
[36] = system: K562; assay: Induction of specific apoptosis in human K562 cells after 24 hrs by annexin V-FITC/propidium iodide staining based flow cytometry; format: functional; design: concentration or dose not given beside the values; method in brief: as §1
[37] = Antiproliferative activity against human HL60 cells after 24 hrs; format: functional, cell-based; details: HL-60, 24 h

Row | IC50 [20] | SMILES | Activity [1] | Activity [4] | Activity [5] | Activity [7] | Activity [8] | Activity [9] | Activity [10] | Activity [11] | Activity [12] | Activity [13] | Activity [14] | Activity [15] | Activity [16] | IC50 [17] | Activity [19] | Activity [21] | Activity [22] | Activity [23] | Activity [24] | other results
1 | > 100000 nM | NC(=O)c1csc([C@@H]2O[C@H](CO)[C@@H](O)[C@H]2N)n1 | 7.11% | 20.06% | 9.06% | 22.56% | 46.33% | 10.18% | 11.32% | 12.02% | 3.21% | 12.16% | 6.48% | 13.52% | 10.01% | > 100000 nM | 8.02% | 2.92% | 38.2% | 71.33% | 34.08% | IC50 ([2]; raji): 2590 nM; IC50 ([3]; hl-60): 12200 nM; IC50 ([6]; k562): 510 nM; IC50 ([18]; hela): 150 nM; IC50 [25]: > 100000 nM; IC50 [26]: > 100000 nM; Activity [27]: 4.97%; Activity [28]: 32.21%; Activity [29]: 40.24%; Activity [30]: 33.39%; Activity [31]: 1.4%; Activity [32]: 66.51%; Activity [33]: 22.07%; Activity [34]: 112.54%; Activity [35]: 3.52%; Activity [36]: 17.57%
2 | 19900 nM | NC(=O)c1csc([C@@H]2O[C@H](CO)[C@@H](O)[C@H]2NC(=O)c2ccccc2)n1 | 6.86% | 5.67% | 64.31% | 7.94% | 49.13% | 26.45% | 63.83% | 6.54% | 15.94% | 10.5% | 13.22% | 11.29% | 57.9% | 50 nM | 7.35% | 3.74% | 27.61% | 53.81% | 34.11% | IC50 ([2]; Homo sapiens, Raji, 72 h): 10 nM; IC50 ([3]; Homo sapiens, HL-60, 72 h): 20400 nM; IC50 ([6]; Homo sapiens, K562, 72 h): 20 nM; IC50 [37]: 120 nM; IC50 ([18]; Homo sapiens, HeLa, 72 h): > 100000 nM; IC50 [25]: 30 nM; IC50 [26]: 20 nM; Activity [27]: 11.71%; Activity [28]: 39.08%; Activity [29]: 44.1%; Activity [30]: 50.41%; Activity [31]: 6.12%; Activity [32]: 80.99%; Activity [33]: 93.34%; Activity [34]: 95.1%; Activity [35]: 30.99%; Activity [36]: 29%

Source: ChEMBL document CHEMBL3774311, “Synthesis and in vitro antitumour activity of tiazofurin analogues with nitrogen functionalities at the C-2' position” (Eur J Med Chem, 2016)
